In ChEMBL document CHEMBL1156783, “Synthesis, biological evaluation, X-ray structure, and pharmacokinetics of aminopyrimidine c-jun-N-terminal kinase (JNK) inhibitors” (J Med Chem, 2010):
pIC50: −log10 of the molar value. Values belong to the molecule of their own block, whether it stands above or below them. The source made the active and inactive calls. No cut-off for these calls is given here.

Columns and labels:
[1] = biological target: Mitogen-activated protein kinase 8 (Homo sapiens, UniProt P45983); assay: Inhibition of JNK1 by time resolved fluorescence assay
[2] = biological target: Mitogen-activated protein kinase 10 (Homo sapiens, UniProt P53779); assay: Inhibition of JNK3 by time resolved fluorescence assay
[3] = Inhibition of p38 kinase by time resolved fluorescence assay
Summary of the method: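 Commercial recombinant p38 in a homogeneous time-resolved fluorescence biochemical assay run per an earlier protocol. IC50 is the average of three or more experiments.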

[4] = biological target: CYP2C9 (Homo sapiens, UniProt P11712); assay: Inhibition of human CYP2C9 at 10 uM after 15 mins; format: ADME
[5] = biological target: CYP2D6 (Homo sapiens, UniProt P10635); assay: Inhibition of human CYP2D6 at 10 uM after 15 mins; format: ADME
[6] = biological target: CYP3A4 (Homo sapiens, UniProt P08684); assay: Inhibition of human CYP3A4 at 10 uM after 15 mins; format: ADME
[7] = biological target: T1, CYP1A2 (Homo sapiens, UniProt P05177); assay: Inhibition of human CYP1A2 at 10 uM after 15 mins; format: ADME
T1 sequence (P05177 whole entry): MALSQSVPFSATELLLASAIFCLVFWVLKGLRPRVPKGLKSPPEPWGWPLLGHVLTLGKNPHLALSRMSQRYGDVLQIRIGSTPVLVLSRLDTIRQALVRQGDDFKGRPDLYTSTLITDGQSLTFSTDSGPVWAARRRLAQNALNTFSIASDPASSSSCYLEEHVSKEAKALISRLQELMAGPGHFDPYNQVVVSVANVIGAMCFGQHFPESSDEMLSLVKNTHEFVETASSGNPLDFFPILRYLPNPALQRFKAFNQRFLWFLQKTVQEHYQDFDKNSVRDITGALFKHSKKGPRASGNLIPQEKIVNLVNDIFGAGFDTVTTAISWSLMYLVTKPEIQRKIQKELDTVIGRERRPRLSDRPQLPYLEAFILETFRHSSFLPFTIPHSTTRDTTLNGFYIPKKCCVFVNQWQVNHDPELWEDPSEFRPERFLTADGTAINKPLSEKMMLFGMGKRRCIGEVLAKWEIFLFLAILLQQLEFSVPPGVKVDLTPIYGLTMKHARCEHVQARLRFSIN

[8] = Metabolic stability in mouse liver microsomes at 1 uM by LC-MS/MS analysis; format: ADME, Microsome
[9] = test system: Liver microsomes; assay: Metabolic stability in rat liver microsomes at 1 uM by LC-MS/MS analysis; format: ADME, Microsome
[10] = test system: Liver microsomes; assay: Metabolic stability in human liver microsomes at 1 uM by LC-MS/MS analysis; format: ADME, Microsome
[11] = Plasma clearance in Sprague-Dawley rat at 1 mg/kg, iv and 2 mg/kg, po; format: ADME, organism-based
Summary of the method: (§1)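 Sprague-Dawley rats (n = 3) given 1 mg/kg i.v. and 2 mg/kg oral gavage. Blood was drawn into EDTA at 5, 15, 30 min and 1, 2, 4, 6, 8 h. Plasma proteins were precipitated with acetonitrile and drug was measured by LC-MS/MS. Cmax, AUC, t1/2, CL, Vd and oral bioavailability came from noncompartmental analysis.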

[12] = Half life in Sprague-Dawley rat at 1 mg/kg, iv and 2 mg/kg, po; format: ADME, organism-based; conditions: in vivo; summary of the method: as §1
[13] = Volume of distribution in Sprague-Dawley rat at 1 mg/kg, iv and 2 mg/kg, po; format: ADME, organism-based; conditions: in vivo; summary of the method: as §1
[14] = AUC in Sprague-Dawley rat at 2 mg/kg, po; format: ADME, organism-based; set-up: dose 2 mg/kg, route oral; conditions: plasma
[15] = Cmax in Sprague-Dawley rat at 2 mg/kg, po; format: ADME, organism-based; set-up: dose 2 mg/kg, route oral; conditions: in vivo
[16] = test system: Rattus norvegicus; assay: Oral bioavailability in Sprague-Dawley rat at 2 mg/kg; format: ADME, organism-based; conditions: in vivo; summary of the method: as §1
[17] = Inhibition of c-jun phosphorylation in rat INS-1 cells; format: cell-based; conditions: INS1
[18] = test system: Jurkat; assay: Inhibition of IL-2 release in human Jurkat cells at 10 uM; format: functional
[19] = Inhibition of streptozotocin-induced H2O2 production in rat INS1(823/13) cells treated 30 mins before streptozotocin challenge measured after 4 hrs; format: functional, cell-based
Summary of the method: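 Rat insulinoma INS1 823/13 cells in RPMI 1640 with 10% FBS were plated and left overnight at 37 °C. Compound in DMSO was added 30 min before 4 mM STZ and kept through 4 h of STZ at 37 °C. Cells were loaded with 5 μM CM-H2DCFDA for 1 h, and fluorescence was read at 495/525 nm. Signal was normalized to STZ alone. A 12-point curve was fitted by four-parameter regression over four biological replicates run in duplicate.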

[20] = biological target: Dual specificity mitogen-activated protein kinase kinase 7 (Homo sapiens) (UniProt O14733); assay: Inhibition of MKK7 at 3 uM
[21] = biological target: Dual specificity mitogen-activated protein kinase kinase 4 (Homo sapiens) (UniProt P45985); assay: Inhibition of MKK4 at 3 uM
[22] = biological target: Mitogen-activated protein kinase kinase kinase 9 (Homo sapiens) (UniProt P80192); assay: Inhibition of MLK1 at 3 uM
Summary of the method: (§2)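 Counterscreen in a biochemical panel of 400 kinases. Each kinase was tested at a single inhibitor level of 3 μM, and percent inhibition was recorded.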

[23] = biological target: Mitogen-activated protein kinase kinase kinase 10 (Homo sapiens) (UniProt Q02779); assay: Inhibition of MLK2 at 3 uM; summary of the method: as §2
[24] = biological target: Mitogen-activated protein kinase kinase kinase 11 (Homo sapiens) (UniProt Q16584); assay: Inhibition of MLK3 at 3 uM; summary of the method: as §2
[25] = biological target: Mitogen-activated protein kinase kinase kinase 1 (Homo sapiens) (UniProt Q13233); assay: Inhibition of MAPK3K1 at 3 uM; summary of the method: as §2
[26] = biological target: Mitogen-activated protein kinase kinase kinase 2 (Homo sapiens) (UniProt Q9Y2U5); assay: Inhibition of MAPK3K2 at 3 uM; summary of the method: as §2
[27] = biological target: Mitogen-activated protein kinase kinase kinase 3 (Homo sapiens) (UniProt Q99759); assay: Inhibition of MAPK3K3 at 3 uM; summary of the method: as §2
[28] = biological target: Mitogen-activated protein kinase kinase kinase 4 (Homo sapiens) (UniProt Q9Y6R4); assay: Inhibition of MAPK3K4 at 3 uM; summary of the method: as §2
[29] = biological target: Mitogen-activated protein kinase kinase kinase 5 (Homo sapiens) (UniProt Q99683); assay: Inhibition of ASK1 at 3 uM
[30] = test system: Plasma; assay: Protein binding in mouse plasma; format: ADME, cell-free
[31] = test system: Plasma; assay: Protein binding in rat plasma; format: ADME, cell-free
[32] = test system: Plasma; assay: Protein binding in dog plasma; format: ADME, cell-free, Canis lupus familiaris
[33] = test system: Plasma; assay: Protein binding in monkey plasma; format: ADME, cell-free, Macaca mulatta; conditions: rhesus monkey
[34] = test system: Plasma; assay: Protein binding in human plasma; format: ADME, cell-free
[35] = Selectivity ratio of IC50 for JNK1 over IC50 for p38 kinase
[36] = Selectivity ratio of IC50 for JNK3 over IC50 for p38 kinase

Sequence of CYP2C9 (P11712 whole entry): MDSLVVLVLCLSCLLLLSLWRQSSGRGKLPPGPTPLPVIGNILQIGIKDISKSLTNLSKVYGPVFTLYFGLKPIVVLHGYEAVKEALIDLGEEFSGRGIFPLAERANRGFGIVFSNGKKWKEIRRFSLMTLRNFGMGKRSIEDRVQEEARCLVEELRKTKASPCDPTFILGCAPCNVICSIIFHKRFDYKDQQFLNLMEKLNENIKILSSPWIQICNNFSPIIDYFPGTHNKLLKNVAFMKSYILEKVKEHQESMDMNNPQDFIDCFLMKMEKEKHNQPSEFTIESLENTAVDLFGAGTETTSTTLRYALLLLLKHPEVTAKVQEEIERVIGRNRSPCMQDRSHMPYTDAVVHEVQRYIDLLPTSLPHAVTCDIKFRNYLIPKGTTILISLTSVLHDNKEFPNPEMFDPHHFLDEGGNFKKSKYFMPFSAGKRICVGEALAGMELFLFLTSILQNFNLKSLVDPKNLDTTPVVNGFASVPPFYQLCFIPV
Sequence of CYP3A4 (P08684 whole entry): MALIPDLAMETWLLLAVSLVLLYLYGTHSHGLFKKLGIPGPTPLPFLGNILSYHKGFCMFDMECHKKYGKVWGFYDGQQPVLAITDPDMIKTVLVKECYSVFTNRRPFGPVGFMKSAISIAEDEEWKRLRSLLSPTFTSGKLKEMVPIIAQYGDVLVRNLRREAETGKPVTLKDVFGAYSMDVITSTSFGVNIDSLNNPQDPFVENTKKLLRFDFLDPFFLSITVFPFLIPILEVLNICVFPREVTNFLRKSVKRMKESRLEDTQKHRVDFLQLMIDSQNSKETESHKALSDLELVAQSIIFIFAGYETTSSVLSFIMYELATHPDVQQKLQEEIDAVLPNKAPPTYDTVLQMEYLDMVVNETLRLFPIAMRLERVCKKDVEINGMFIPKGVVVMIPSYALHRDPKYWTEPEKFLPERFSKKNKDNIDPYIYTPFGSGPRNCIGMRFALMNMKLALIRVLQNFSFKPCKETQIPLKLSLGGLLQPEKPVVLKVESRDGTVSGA
Sequence of CYP2D6 (P10635 whole entry): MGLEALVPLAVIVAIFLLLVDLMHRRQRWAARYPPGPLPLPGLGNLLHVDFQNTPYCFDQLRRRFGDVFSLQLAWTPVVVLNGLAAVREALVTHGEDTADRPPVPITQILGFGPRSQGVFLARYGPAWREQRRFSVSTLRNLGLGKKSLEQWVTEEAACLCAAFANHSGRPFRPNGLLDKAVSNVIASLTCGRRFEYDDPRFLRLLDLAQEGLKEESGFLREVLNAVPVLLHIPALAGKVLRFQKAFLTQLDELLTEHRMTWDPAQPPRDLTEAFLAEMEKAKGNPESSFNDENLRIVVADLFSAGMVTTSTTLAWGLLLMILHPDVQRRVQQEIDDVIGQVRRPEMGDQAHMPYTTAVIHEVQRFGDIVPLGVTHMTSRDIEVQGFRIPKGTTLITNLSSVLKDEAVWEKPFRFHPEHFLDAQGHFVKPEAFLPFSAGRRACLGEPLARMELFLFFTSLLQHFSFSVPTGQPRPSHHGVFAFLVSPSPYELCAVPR
Sequence of Mitogen-activated protein kinase 8 (P45983 whole entry): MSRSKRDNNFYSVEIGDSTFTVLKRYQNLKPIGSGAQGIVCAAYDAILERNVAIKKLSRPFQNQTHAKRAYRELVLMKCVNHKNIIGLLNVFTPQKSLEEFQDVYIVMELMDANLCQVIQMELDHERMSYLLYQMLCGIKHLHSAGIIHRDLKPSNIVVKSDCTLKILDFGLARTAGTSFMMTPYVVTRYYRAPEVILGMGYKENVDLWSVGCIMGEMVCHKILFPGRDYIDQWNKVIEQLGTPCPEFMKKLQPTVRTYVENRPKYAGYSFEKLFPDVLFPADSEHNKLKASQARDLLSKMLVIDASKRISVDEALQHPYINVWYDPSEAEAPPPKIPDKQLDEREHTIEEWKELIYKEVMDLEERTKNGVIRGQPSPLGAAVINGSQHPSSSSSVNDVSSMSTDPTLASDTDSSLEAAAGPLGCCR
Sequence of Mitogen-activated protein kinase 10 (P53779 whole entry): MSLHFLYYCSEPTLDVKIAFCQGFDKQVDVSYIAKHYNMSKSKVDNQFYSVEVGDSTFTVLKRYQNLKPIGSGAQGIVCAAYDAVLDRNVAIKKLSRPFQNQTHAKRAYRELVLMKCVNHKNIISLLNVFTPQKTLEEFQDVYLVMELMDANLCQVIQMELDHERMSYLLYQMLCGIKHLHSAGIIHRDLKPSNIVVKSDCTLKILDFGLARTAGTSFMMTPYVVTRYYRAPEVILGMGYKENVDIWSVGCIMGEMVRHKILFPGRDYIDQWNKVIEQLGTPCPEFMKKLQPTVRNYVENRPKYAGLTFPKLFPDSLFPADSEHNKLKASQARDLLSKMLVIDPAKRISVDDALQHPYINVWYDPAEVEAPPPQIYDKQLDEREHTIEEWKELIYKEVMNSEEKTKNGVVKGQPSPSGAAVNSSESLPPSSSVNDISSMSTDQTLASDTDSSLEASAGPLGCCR
Sequence of Dual specificity mitogen-activated protein kinase kinase 7 (Homo sapiens) (O14733 whole entry): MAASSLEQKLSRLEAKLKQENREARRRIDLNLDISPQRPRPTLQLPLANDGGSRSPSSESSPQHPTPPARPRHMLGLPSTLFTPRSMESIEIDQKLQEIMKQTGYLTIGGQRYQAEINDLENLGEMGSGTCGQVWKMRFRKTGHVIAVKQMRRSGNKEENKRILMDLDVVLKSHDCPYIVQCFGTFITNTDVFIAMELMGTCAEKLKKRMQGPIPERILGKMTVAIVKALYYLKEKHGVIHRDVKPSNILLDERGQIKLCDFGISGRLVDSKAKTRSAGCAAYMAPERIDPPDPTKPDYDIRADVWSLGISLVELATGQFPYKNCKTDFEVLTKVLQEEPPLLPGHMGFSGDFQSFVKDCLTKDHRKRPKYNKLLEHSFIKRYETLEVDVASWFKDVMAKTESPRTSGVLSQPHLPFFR
Sequence of Dual specificity mitogen-activated protein kinase kinase 4 (Homo sapiens) (P45985 whole entry): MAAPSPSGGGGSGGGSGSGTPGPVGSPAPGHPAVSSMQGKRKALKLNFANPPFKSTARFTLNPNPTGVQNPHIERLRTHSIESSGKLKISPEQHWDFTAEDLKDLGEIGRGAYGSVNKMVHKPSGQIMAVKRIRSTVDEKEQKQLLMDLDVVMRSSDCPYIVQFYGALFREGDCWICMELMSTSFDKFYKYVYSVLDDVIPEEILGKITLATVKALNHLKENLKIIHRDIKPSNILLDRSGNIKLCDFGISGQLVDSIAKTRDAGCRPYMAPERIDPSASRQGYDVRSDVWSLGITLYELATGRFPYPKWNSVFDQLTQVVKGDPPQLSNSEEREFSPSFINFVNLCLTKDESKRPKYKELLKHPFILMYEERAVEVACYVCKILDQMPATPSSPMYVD
Sequence of Mitogen-activated protein kinase kinase kinase 9 (Homo sapiens) (P80192 whole entry, looked up): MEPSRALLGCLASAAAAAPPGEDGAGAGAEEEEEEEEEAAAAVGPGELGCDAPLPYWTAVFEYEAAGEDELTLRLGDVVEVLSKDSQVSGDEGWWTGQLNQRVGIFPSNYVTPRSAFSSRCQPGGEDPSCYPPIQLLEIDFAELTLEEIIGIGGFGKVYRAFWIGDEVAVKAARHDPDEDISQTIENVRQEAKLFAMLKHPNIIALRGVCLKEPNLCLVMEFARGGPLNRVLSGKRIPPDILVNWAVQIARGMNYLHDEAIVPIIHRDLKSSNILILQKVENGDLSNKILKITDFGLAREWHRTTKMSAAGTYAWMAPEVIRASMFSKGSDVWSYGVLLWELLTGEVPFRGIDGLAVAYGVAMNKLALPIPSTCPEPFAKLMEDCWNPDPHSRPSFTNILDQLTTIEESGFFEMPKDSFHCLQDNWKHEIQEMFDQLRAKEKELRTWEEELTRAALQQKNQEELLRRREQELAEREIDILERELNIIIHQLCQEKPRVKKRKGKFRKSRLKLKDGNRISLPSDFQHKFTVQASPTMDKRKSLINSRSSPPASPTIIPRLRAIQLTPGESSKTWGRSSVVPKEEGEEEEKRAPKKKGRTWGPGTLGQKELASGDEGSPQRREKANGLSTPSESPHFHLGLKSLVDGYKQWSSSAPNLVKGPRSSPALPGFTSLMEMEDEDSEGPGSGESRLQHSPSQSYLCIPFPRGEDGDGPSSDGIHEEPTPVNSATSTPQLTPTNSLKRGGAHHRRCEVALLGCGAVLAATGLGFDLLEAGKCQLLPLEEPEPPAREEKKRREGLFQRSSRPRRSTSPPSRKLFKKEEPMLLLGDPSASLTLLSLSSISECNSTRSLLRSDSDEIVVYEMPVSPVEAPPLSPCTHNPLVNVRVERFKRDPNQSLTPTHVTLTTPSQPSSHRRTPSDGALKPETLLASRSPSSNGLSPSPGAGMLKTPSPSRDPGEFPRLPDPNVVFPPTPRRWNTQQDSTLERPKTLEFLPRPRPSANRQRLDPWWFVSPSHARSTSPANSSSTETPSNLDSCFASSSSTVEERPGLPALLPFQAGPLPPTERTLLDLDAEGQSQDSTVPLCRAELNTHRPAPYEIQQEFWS
Sequence of Mitogen-activated protein kinase kinase kinase 3 (Homo sapiens) (Q99759 whole entry): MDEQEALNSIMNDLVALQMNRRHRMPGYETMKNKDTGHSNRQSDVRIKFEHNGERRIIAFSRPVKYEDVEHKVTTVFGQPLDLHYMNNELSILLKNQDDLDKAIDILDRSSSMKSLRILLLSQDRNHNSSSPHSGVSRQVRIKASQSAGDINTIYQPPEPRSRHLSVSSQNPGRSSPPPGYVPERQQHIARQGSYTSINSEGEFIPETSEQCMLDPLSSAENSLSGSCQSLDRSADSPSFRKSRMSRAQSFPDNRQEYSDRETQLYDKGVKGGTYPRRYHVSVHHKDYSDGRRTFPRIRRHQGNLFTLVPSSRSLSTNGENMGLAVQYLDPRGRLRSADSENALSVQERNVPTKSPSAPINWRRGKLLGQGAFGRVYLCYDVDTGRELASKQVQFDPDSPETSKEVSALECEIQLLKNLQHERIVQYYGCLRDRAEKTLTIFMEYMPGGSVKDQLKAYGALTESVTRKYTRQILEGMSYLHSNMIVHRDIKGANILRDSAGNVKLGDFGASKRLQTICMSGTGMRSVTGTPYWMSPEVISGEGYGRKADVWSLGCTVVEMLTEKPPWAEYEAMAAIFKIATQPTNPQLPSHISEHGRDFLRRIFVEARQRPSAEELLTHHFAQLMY

Structure (SMILES): c1cc(-c2ccnc(Nc3ccc(-n4ccnn4)cc3)n2)cc(N2CCOCC2)c1
pIC50 [1]: 6.91
pIC50 [2]: 6.44
pIC50 [3]: < 4.70

Structure (SMILES): Cn1nnc(-c2ccc(Nc3nccc(-c4cc(C#N)cc(N5CCOCC5)c4)n3)cc2)n1
pIC50 [1]: 7.35
pIC50 [2]: 6.85
pIC50 [3]: < 4.70
inhibition at 0.25 h, 10 µM [4]: 7%
inhibition at 0.25 h, 10 µM [5]: 10%
inhibition at 0.25 h, 10 µM [6]: 15%
inhibition at 0.25 h, 10 µM [7]: -1%
Stability [8]: 26 min
Stability [9]: 11 min
Stability [10]: 17 min
clearance [11]: 44 mL/min/kg
half-life [12]: 1.9 h
Vd [13]: 3.3 L/kg
AUC [14]: 0.24 µM·h
Cmax [15]: 70 nM
F [16]: 14%

Structure (SMILES): Cc1ncn(-c2ccc(Nc3nccc(-c4cccc(N5CCOCC5)c4)n3)cc2)n1
pIC50 [1]: 6.95
pIC50 [2]: 6.41
pIC50 [3]: < 4.70
pIC50 [17]: 6.55
inhibition at 0.25 h, 10 µM [4]: 43%
inhibition at 0.25 h, 10 µM [5]: 4%
inhibition at 0.25 h, 10 µM [6]: 48%
inhibition at 0.25 h, 10 µM [7]: 39%
Stability [8]: 5 min
Stability [9]: 17 min
Stability [10]: 18 min
clearance [11]: 10 mL/min/kg
half-life [12]: 0.8 h
Vd [13]: 0.4 L/kg
AUC [14]: 2 µM·h
Cmax [15]: 950 nM
F [16]: 25%

Structure (SMILES): N#C/C(=C1/Nc2ccccc2S1)c1ccnc(NCCc2cccnc2)n1
inhibition at 10 µM [18]: 90%

Structure (SMILES): Fc1cc(-c2cc[nH]/c(=N/c3ccc(-n4cnc(N5CCOCC5)n4)cc3)n2)cc(N2CCOCC2)c1
pIC50 [3]: < 4.70
pIC50 [17]: 7.27
pIC50 [19]: 9.09
Activity [20]: inactive
Activity [21]: inactive
Activity [22]: inactive
Activity [23]: inactive
Activity [24]: inactive
Activity [25]: inactive
Activity [26]: inactive
Activity [27]: inactive
Activity [28]: inactive
Activity [29]: inactive

Structure (SMILES): N#Cc1cc(-c2ccnc(Nc3ccc(-n4cnc(-c5ccccn5)n4)cc3)n2)cc(N2CCOCC2)c1
pIC50 [1]: 7.41
pIC50 [2]: 7.10
pIC50 [3]: < 4.70
inhibition at 0.25 h, 10 µM [4]: -2%
inhibition at 0.25 h, 10 µM [5]: -4%
inhibition at 0.25 h, 10 µM [6]: 33%
inhibition at 0.25 h, 10 µM [7]: 15%
Stability [8]: 51 min
Stability [9]: 47 min
Stability [10]: 29 min
clearance [11]: 3 mL/min/kg
half-life [12]: 3 h
Vd [13]: 0.6 L/kg
AUC [14]: 5.9 µM·h
Cmax [15]: 500 nM
F [16]: 27%

pIC50 [3]: < 4.70
Structure (SMILES): NC(=O)c1ccc(Nc2nccc(-c3ccccc3)n2)cc1

Structure (SMILES): Fc1cc(-c2ccnc(Nc3ccc(-n4cnc(N5CCOCC5)n4)cc3)n2)cc(N2CCOCC2)c1
pIC50 [1]: 7.00
inhibition at 0.25 h, 10 µM [4]: 75%
inhibition at 0.25 h, 10 µM [5]: 4%
inhibition at 0.25 h, 10 µM [6]: 89%
inhibition at 0.25 h, 10 µM [7]: 70%
Stability [8]: 21 min
Stability [9]: 41 min
Stability [10]: 26 min
PPB [30]: 92%
PPB [31]: 98%
PPB [32]: 96%
PPB [33]: 96%
PPB [34]: 92%
clearance [11]: 20 mL/min/kg
half-life [12]: 2.4 h
Vd [13]: 2.5 L/kg
AUC [14]: 1.4 µM·h
Cmax [15]: 300 nM
F [16]: 45%

Structure (SMILES): CS(=O)(=O)Nc1ccc(-c2ccnc(Nc3ccc(-n4ccnn4)cc3)n2)cc1
pIC50 [1]: 7.80
pIC50 [2]: 8.40
pIC50 [3]: < 4.70
pIC50 [17]: 6.68

Structure (SMILES): CN1CCN(c2ncn(-c3ccc(Nc4nccc(-c5cc(F)cc(N6CCOCC6)c5)n4)cc3)n2)CC1
pIC50 [1]: 6.99
pIC50 [2]: 6.88
pIC50 [3]: < 4.70
pIC50 [17]: 6.59

Structure (SMILES): Cc1ncn(-c2ccc(Nc3nccc(-c4cc(C#N)cc(N5CCOCC5)c4)n3)cc2)n1
pIC50 [1]: 7.27
pIC50 [2]: 7.10
pIC50 [3]: < 4.70
pIC50 [17]: 7.05
Ratio IC50 [35]: > 135
Ratio IC50 [36]: > 135

Structure (SMILES): c1cncc(-c2ncn(-c3ccc(Nc4nccc(-c5cccc(N6CCOCC6)c5)n4)cc3)n2)c1
pIC50 [1]: 7.01
pIC50 [3]: < 4.70

pIC50 [3]: < 4.70
Structure (SMILES): CS(=O)(=O)Nc1ccc(-c2ccnc(Nc3ccc(S(N)(=O)=O)cc3)n2)cc1
